The list is not random: actives were taken first. Their share in the collection is about 2.1%.
Xi reactivation = X-chromosome reactivation activator | XiGFP mouse fibroblasts, % GFP-positive cells imaging, 3 d; cells co-treated with 5-aza-dC sensitizer; scaled so ellipticine positive control = 100% | activation, % at 7.58 µM | 360,000 compounds, 0.055% hits | AID 743238;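 active means mean normalized replicate activation at least 10% and every replicate at or above 10%; inconclusive means only one of the two criteria met; inactive means mean below 10% and not all replicates reach 10%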;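 further: 0% = median of on-plate neutral control wells and 100% = ellipticine 6 µM median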
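material = 68-5-11 XiGFP fibroblast line | medium = DMEM plus 5-aza-dC sensitizer | schedule = 3 days compound exposure | benchmarks = positive control ellipticine, 6 µM final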
PGC1a acetyl inh = PGC1a acetylation modulation, inhibitor mode | inhibition, % at 15.6 µM | AID 651687 | 350,000 compounds, 0.17% hits | U2OS PGC1a acetylation, AlphaScreen anti-acetyl-lysine; with virally co-expressed GCN5 acetyltransferase;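 active means every replicate shows inhibition of at least 40%; inconclusive means mean inhibition at least 40% but some replicate below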;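 further: 0% = neutral control wells and 100% = positive control wells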
EWS-Fli block = inhibitors of EWS/Fli oncoprotein transcriptional activity | A673 NR0B1-luciferase reporter, viability-normalised | 350,000 compounds, 0.67% hits | AID 651661 | inhibition, % at 12.6 µM;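 active means mean inhibition of at least 50% after viability correction, with every replicate also passing that limit; inconclusive means mean reaches 50% but only one of two replicates passes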;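 further: firefly luciferase signal divided by Alamar Blue viability fluorescence both relative to DMSO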
PAX8 inh HTS = lowers PAX8-driven luciferase in RMG-I cells; RMG-I TPO-luciferase reporter, SteadyGlo, 24 h; inhibition, % at 12.6 µM; 360,000 compounds, 1.2% hits; AID 652154;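 active means mean replicate inhibition at least 60% with every replicate also reaching 60%; inconclusive means only one of the two criteria is met; inactive means mean below 60% and not all replicates reaching 60%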;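 further: luciferase light reporting Pax8 driven TPO promoter activity; plate controls were median of neutral control wells for no effect and mitoxantrone controls for full effect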
AF4-AF9 inh = blocks AF4 peptide binding to human AF9; P42568; AlphaScreen, biotin-AF4 peptide binding to FLAG-AF9; inhibition, % at 10 µM; 350,000 compounds, 0.47% hits; AID 651704;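 active means every replicate reaching a set inhibition limit, whatever the replicate mean, cut at about 25% in these data; inconclusive means mean inhibition reaches that limit but some replicates miss it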;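 further: 0% = plate neutral control median and 100% = total signal loss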
Target sequence (P42568 whole entry, looked up): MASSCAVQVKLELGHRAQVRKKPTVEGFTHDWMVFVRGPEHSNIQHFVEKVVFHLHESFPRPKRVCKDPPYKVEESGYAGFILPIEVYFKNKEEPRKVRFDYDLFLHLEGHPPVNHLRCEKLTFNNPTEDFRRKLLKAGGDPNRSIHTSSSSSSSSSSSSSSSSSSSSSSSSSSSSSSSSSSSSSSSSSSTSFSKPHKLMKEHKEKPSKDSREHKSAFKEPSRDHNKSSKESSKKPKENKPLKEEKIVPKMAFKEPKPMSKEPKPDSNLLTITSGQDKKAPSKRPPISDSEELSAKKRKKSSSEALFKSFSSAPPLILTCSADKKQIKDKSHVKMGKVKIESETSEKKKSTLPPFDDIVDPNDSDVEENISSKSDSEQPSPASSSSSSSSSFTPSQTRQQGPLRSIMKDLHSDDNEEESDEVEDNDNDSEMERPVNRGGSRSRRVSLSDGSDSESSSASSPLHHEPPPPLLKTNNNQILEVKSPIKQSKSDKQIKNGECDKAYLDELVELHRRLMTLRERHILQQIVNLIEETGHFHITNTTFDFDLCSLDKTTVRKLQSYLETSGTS
GSIS activator = GLuc luminescence reporter in INS-1E cells, primary screen for activators of glucose-dependent secretion of insulin. activation, % at 16.6 µM. INS-1E GLuc reporter insulin secretion, 2-3 h. 370,000 compounds, 0.61% hits;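 active means lowest replicate activation of at least 40%, so every replicate reaches that level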;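 further: 0% = median of neutral control wells and 100% = median of IBMX positive control wells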
Alpha interfer = interferes with the AlphaScreen assay signal; shares compounds with AF4-AF9 inh; AlphaScreen interference counter-screen, signal luminescence; AC50, µM (doses to about 12 µM), inactives show at the highest dose activity change, negative = inhibition; 530 compounds, 45% hits; cut-off not given, nearly all actives have AC50 up to about 14 µM
* = called active by the depositor; ? = inconclusive; · = no result given; ! = a repeat was not active.

SMILES	Xi reactivation	PGC1a acetyl inh	EWS-Fli block	PAX8 inh HTS	AF4-AF9 inh	GSIS activator	Alpha interfer
CCN(CC)c1ccc(CNc2ccc3c(c2)ncn3C(C)(C)C)cc1	0	·	4	1	41*	-37	9µM*
CC(C)N1CCN(c2ccc(OCC3COC(Cn4cncn4)(c4ccc(Cl)cc4Cl)O3)cc2)CC1 (centres undefined)	0	4	-8	-13	20	-4	-31%
COc1ccccc1N(C(C)=O)C1=C(Cl)C(=O)c2ccccc2C1=O	0	5	56*	117*	28*	·	4.4µM*
Cc1cc2c(cc1C)N[C@]1(C[C@H]3CCCC(=O)N4CC[C@@H](C1)[C@@H]34)C(=NC(C)(C)CC(C)(C)C)N2	0	6	-1	28	50*	·	-24%
C[C@@H]1CCCCO[C@H](CN(C)Cc2ccc(Cl)c(Cl)c2)[C@@H](C)CN([C@H](C)CO)C(=O)c2cc(N(C)C)ccc2O1	0	0	2	4	50*!	-35	-38%
COC(=O)C1=C(C)NC(=O)NC1c1c(O)ccc2ccccc12 (centres undefined)	0	14	7	5	-17	5	·
CCOc1ccc(NC(=S)N(CCN2CCOCC2)Cc2ccc3c(c2)CCCN3CC)cc1	0	-2	5	11	39*	-25	-28%
CN(C)CCCNC(=O)[C@H]1[C@H](CO)[C@H]2Cn3c(ccc(-c4cccc(F)c4)c3=O)[C@@H]1N2	0	-2	-1	-16	-1	17	·
CNC(=S)N1N=C(c2ccc(Br)cc2)CC1c1ccc(N(C)C)cc1 (centres undefined)	0	-4	-5	4	27*	-3	-30%
Cn1c(SCC(=O)N2c3ccccc3Sc3ccc(Cl)cc32)nnc1-c1ccco1	·	2	-29	·	?	-6	-2%
C[C@@H]1CN([C@H](C)CO)C(=O)Cc2cc(NC(=O)C3CC3)ccc2O[C@H]1CN(C)Cc1ccc(-c2ccccc2)cc1	0	-6	-3	23	3	-11	·
Cc1csc(Nc2ccccc2)[n+]1-c1ccccc1	0	·	0	-6	28*	-3	-35%
COCCN=c1scc(-c2ccco2)n1/N=C/c1ccc(O)c(O)c1O	0	-4	13	27	33*	1	-6%
C[C@@H]1CCCCO[C@@H](CN(C)C(=O)NC2CCCCC2)[C@@H](C)CN([C@H](C)CO)C(=O)c2cc(NC(=O)Nc3ccc(C(F)(F)F)cc3)ccc2O1	0	-5	-2	17	-1	8	·
COc1ccc(-n2cc(CNCCc3cnc[nH]3)c(-c3cccc(F)c3)n2)cc1	0	·	-5	11	30*	-10	-19%
CN(C)C(=O)C[C@H]1CC[C@@H]2[C@@H](COc3ccc(NC(=O)NCc4ccccc4)cc3C(=O)N2C)O1	0	-10	-3	-23	-2	7	·
N#C[C@H]1[C@H](c2ccc(C#Cc3cccnc3)cc2)[C@@H](CO)N1C(=O)NC1CCCC1	0	·	·	·	·	2	·
CCC(=O)Nc1ccc2c(c1)C(=O)N(C)[C@@H]1CC[C@H](CC(=O)O)O[C@@H]1CO2	0	-1	-5	0	1	15	·
CNC[C@H](Cc1ccccc1)NC[C@@H](Cc1cccc2ccccc12)NCCc1ccc(C)cc1	0	17	46	5	45*	2	-24%
Cc1noc(C)c1NC(=O)N(C)C[C@@H]1Oc2ccc(NC(=O)Nc3cccc4ccccc34)cc2CC(=O)N([C@H](C)CO)C[C@@H]1C	-1	4	-6	2	-1	9	·
Cc1noc(C)c1NC(=O)N(C)C[C@@H]1OCCCC[C@H](C)Oc2ccc(NC(=O)Cc3ccccc3)cc2C(=O)N([C@H](C)CO)C[C@H]1C	0	0	2	·	0	0	·
COc1ccc(/C=C/c2ccc3c(Br)ccc(O)c3n2)cc1	0	-8	-6	-113	3	2	·
CNC[C@H]1Oc2ccc(NC(=O)Nc3c(C)noc3C)cc2C(=O)N([C@H](C)CO)C[C@H]1C	0	12	-4	-5	-2	3	·
COc1cc(CN2CC3(CN(C(C)=O)C3)c3c([nH]c4cc(OC)ccc34)[C@@H]2CO)cc(OC)c1	0	·	·	·	·	14	·
CC(C)n1ncc2c(C(=O)Nc3ccc(S(N)(=O)=O)cc3)cc(C3CC3)nc21	0	5	-4	-1	?	52	-14%
Oc1cc(-c2ccncc2)cc2cccnc12	0	·	13	6	29*	-3	9.1µM*
